# Measured values taken from ChEMBL document CHEMBL4513216, “Probing the Open Global Health Chemical Diversity Library for Multistage-Active Starting Points for Next-Generation Antimalarials” (ACS Infect Dis, 2020).
# Experiment: Toxicity liver stage against HepG2, at 10uM
# Type: cell-based
# Design: test concentration 10 uM, cell line HepG2-A16-CD81EGFP
# Conditions: human, HepG2-A16-CD81EGFP cells; read-out: INHIBITION
# How it was run: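 Uninfected HepG2-A16-CD81EGFP cells, 3 × 10^3 per well, 1536-well, plated on prespotted compound at 10 μM final, parasite-free screening media added to match infected plates; puromycin 10 μM positive, DMSO 0.5% negative; run in parallel with 48 h PbLuc assay at 37 °C, 5% CO2; viability by CellTiter-Glo luminescence, normalized to controls.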
row,Compound,cytotoxicity at 10 µM [%]
1,Cc1ccc(C(=O)NCCCN2CCOCC2)c(Cl)c1,-12.5
2,O=C(NCCN1CCOCC1)N1CCN(c2ccccc2)CC1,8.84
3,CC(=O)NC[C@H]1COCc2nc3cc(S(C)(=O)=O)ccc3n21,0.722
4,O=C(NCc1ccccc1)[C@@H]1Cc2[nH]cnc2CN1CC1CC1,3.17
5,O=C1CCC(c2ccc(Cl)cc2)=NN1CN1CCCCCC1,35.7
6,Cc1noc(C)c1CN1CC2(CCN(C(=O)c3ccc[nH]3)C2)CC1=O (stereo not given),6.27
7,CN(Cc1cn2c(n1)CN(C(=O)c1cccnc1)CC2)Cc1ccco1,-2.19
8,CCC(=O)N1CCC2(COCc3c(C)nc(N(C)C)nc32)C1 (stereo not given),-31.5
9,Fc1cnc(N2CCC3(COCc4cnc(NCC5CC5)nc43)C2)nc1 (stereo not given),-4.43
10,O=c1[nH]cc(N2CCOCC2)c(=O)[nH]1,6.36
11,COCC(=O)N1CCCC(c2csc(NC(C)=O)n2)C1 (stereo not given),-17.2
12,CN1CCNC(Cc2ccc(-c3cccs3)cc2)C1=O (stereo not given),-29.3
13,CC(=O)N1CCC(c2ccnc(Nc3ccc(C)cn3)n2)C1 (stereo not given),-16.7
14,Cc1cc(CN2CCN(C(C)C(=O)NCc3cccs3)CC2)no1 (stereo not given),-0.335
15,Cc1cccc2nc(CN3CCC(N4CCN(C)C4=O)CC3)cn12,-0.337
16,Cc1nc2cc(=O)[nH]n2c(C)c1CNC(=O)C(C)(C)c1ccccc1,1.1
17,Cc1ccc(CN(C(=O)NCC2CCCO2)C2CC2)o1 (stereo not given),-151
18,O=C(CCC(=O)N1CCOCC1c1ccccc1)c1cccs1 (stereo not given),-1.26
19,Cc1ccccc1C(=O)NCCC(=O)NS(=O)(=O)c1cccnc1,-11.6
20,O=C(NCCOc1ccc(Cl)cn1)NCCc1ccccn1,7.95
21,NC(=O)N1CCCC1COC(=O)c1ccc(F)cc1Br (stereo not given),0.616
22,CC(=O)c1ccc(NC(=O)NC(C)c2ccc3c(c2)CC(=O)N3)cc1 (stereo not given),-8.03

row,Compound,cytotoxicity at 10 µM [%]
1,O=C(C1CC1)N1CCN(C(=O)C2CC(=O)N(c3ccccc3Br)C2)CC1 (stereo not given),12.8
2,Cc1cnc(NC(=O)N2CCC(N3CCCCC3=O)CC2)s1,-0.772
3,Cc1csc(NC(=O)CN2CCc3nn(C)c(=O)cc3C2)n1,-0.995
4,NC(=O)CSc1ccccc1NC(=O)CC1C=CCC1 (stereo not given),-131
5,CC(C)(C)CC(=O)Nc1ccccc1SCC(N)=O,-138
6,CC(C)c1nnc2n1CCN(C(=O)c1ccc(OCC3CC3)nc1)C2,-0.556
7,Cc1ccccc1OCCN1CCCC1CS(N)(=O)=O (stereo not given),18.3
8,COc1c(Br)cccc1CCNC(=O)c1ncoc1C,3.39
9,OCCCNC1CCc2cc3c(cc21)OCCO3 (stereo not given),-5.93
10,Cc1nc(NC(=O)C2CCCN(C(=O)C3CC3)C2)sc1C (stereo not given),3.71
11,Cc1cc(C)cc(OCC(=O)N2CCCC2)c1,5.04
12,O=C(Nc1cc(-n2cccc2)ccc1F)N1CCCC1,-4.22
13,CC(=O)NS(=O)(=O)c1ccc2c(c1)N(C)CCC2,-0.89
14,c1csc(CNc2ccccc2Cn2cncn2)c1,11.5
15,O=C(Cc1ccc(Cl)cc1)N1CCC(O)(C(F)(F)F)C1 (stereo not given),-12.3
16,O=C(NCCc1nnc2n1CCCCC2)N1CCC2(CCCC2)CC1,-7.94
17,O=C(c1cn(-c2ccccc2Cl)nn1)N1CCCSCC1,-4.26
18,CC(C)Oc1ccc(CSc2nnc(CN3CCCC3=O)o2)cc1,-1.71
19,CCNC(=O)N1CCCCC1CCNS(C)(=O)=O (stereo not given),-7.71
20,CCCN1CCN(Cc2nccn2CC)C(C)C1 (stereo not given),8.14
21,Cn1nccc1-c1ncc(-c2cc(C(=O)O)n(CC3CC3)c2)cn1,1.55
22,CN1CCN(Cc2cnn(-c3ccccc3Cl)c2)[C@H]2CS(=O)(=O)C[C@H]21,6.19

row,Compound,cytotoxicity at 10 µM [%]
1,Oc1ccccc1-c1cc(-c2nc(C3CC3)n[nH]2)[nH]n1,0.45
2,CCCc1cc(C(=O)N2Cc3ccccc3C2)[nH]n1,2.02
3,Cc1nc(C2CCNCC2)cc(N2CCOc3ccccc3C2)n1,-2.3
4,COc1cc(-c2nc3c([nH]2)CCCNC3=O)ccc1O,16.9
5,CCn1c(CN2CCCC2)nnc1C1CCN(Cc2cc(C)no2)CC1,3.6
6,CCc1cnc(NCC(c2ccncc2)N2CCOCC2)nc1 (stereo not given),8.71
7,O=c1cc(N2CCCCC2)cnn1CCCn1cccn1,-48.9
8,CNC(=O)c1cc(-n2ccnc2-c2cnc(N(C)C)nc2)ccc1OC,-6.91
9,CC(=O)N[C@@H](CC(C)C)C(=O)N1CCC(n2cc(CC(C)C)nn2)CC1,-10.8
10,CCc1nc(N)nc(N2CCCC3(CCN(C)CC3)CC2)c1C,-179
11,CCO[C@H]1COC[C@@H]1NC(=O)c1c[nH]nc1C1CCCCC1,-3.13
12,Cc1cn2cc(-c3nc4c([nH]3)CCCNC4=O)nc2s1,5.48
13,CCc1cnc(NCCCN2CCC(O)CC2)nc1,3.44
14,CC(C)C[C@H](NC(=O)c1cc(-c2cccn2C)n[nH]1)C(N)=O,3.7
15,CC(C)N(C)CC(=O)N(C)C(c1cccc(F)c1)c1ccccn1 (stereo not given),-6.14
16,CCOCCN1CCN(CCCS(C)(=O)=O)CC1C (stereo not given),-4.14
17,CN(Cc1ccccc1C#N)C1CCN(CCc2ccccn2)CC1,-6.55
18,Cc1noc(C)c1CN(C)CC(c1cccs1)N1CCOCC1 (stereo not given),-4.98
19,c1cnnc(N2CCCC2CNCc2cscn2)c1 (stereo not given),-5.78
20,O=C(Cc1ccc2c(c1)OCCO2)NC1CCCCC1,-12.3
21,CCc1noc(C(C)N2CCN(CC)CC2)n1 (stereo not given),-6.01
22,Cc1nn(C)c(N(C)C)c1CNCc1ccc(Cn2cncn2)cc1,-6.94

row,Compound,cytotoxicity at 10 µM [%]
1,O=C(NCCc1cccs1)NCC(O)c1cccc(F)c1 (stereo not given),-4.07
2,CN(C)c1ncccc1CNS(=O)(=O)c1ccc(F)cc1F,-3
3,CCc1ccsc1C(=O)N1CCN(CC(N)=O)CC1,-1.1
4,Cc1nc(CN(C)C2CCN(Cc3nnc(C4CC4)o3)C2)no1 (stereo not given),-5
5,CN(Cc1ccco1)C(=O)CN1CCOC(Cn2cccn2)C1 (stereo not given),-9.91
6,FC(F)CN1CCOC(Cn2cccn2)C1 (stereo not given),-9.94
7,Cc1nn(C)c(C)c1C1CCCN1Cc1nc2ccccc2n1C (stereo not given),-14.4
8,CCCc1ccc(C(=O)N2CCn3c(nnc3C(C)C)C2)cc1,9.83
9,CCc1nnsc1C(=O)N1CCCN(Cc2cnn(CC)c2)CC1,-1.76
10,O=C(c1c[nH]cn1)N1CCCn2c(CN3CCCCC3)nnc2C1,-3.03
11,CN1CCN(C(=O)CCc2ccccc2)Cc2cccnc21,-1.04
12,O=C1COC2(CCN(Cc3ccncc3)CC2)CN1,-1.81
13,Fc1ccc(CN2CCn3cc(Cn4cccn4)nc3C2)cc1,0.864
14,c1ccc(C[C@H]2CN(C3CCOCC3)CC[C@H]2OCC2CC2)cc1,0.994
15,Cc1nn(C)c(N(C)C)c1CNCC(O)COc1ccccc1 (stereo not given),-0.0582
16,Cc1nc(CN2C(=O)CC[C@@H]3[C@H]2CCN3C2CCOC2)cs1 (stereo not given in full),-141
17,O=C(O)c1cc(C=Cc2ccc3ccccc3c2)ncn1,-13.6
18,CCN(CCSc1ccccc1)C(=O)c1cn(C2CCC(N)CC2)nn1 (stereo not given),-2.93
19,CN1C(=O)[C@@H]2CC[C@H]1CN(C(=O)Nc1ccccc1C(F)(F)F)C2,-2.53
